pIC50: −log10 of the molar value. In brackets after ≈: the same amount, converted by molar mass. Activity calls are given as the source filed them. No cut-off for these calls is given here.

For the first assay, the species on record is Homo sapiens. In words: Inhibition of complement system in human fetal serum assessed as inhibition of hemolysis at 100 ug/mL incubated for 1 hr by spectrophotometric analysis.
One may read the inhibition as the share of the control response that was lost under treatment. Turning to `CCCCCCCCCCOc1cc(NC(=O)N[C@@H](C)c2ccccc2)ccc1OC`, the inhibition result was “inactive”.
The same measure, in the same setting: to `COc1ccc(NC(=O)N[C@@H](C)c2ccccc2)cc1` belongs “inactive”.
Still for that read-out and setting: under `CCCCCCCCCCCCOc1cc(NC(=O)N[C@@H](C)c2ccccc2)ccc1OC` stands “inactive”; under `COc1ccc(N(C)C(=O)N(C)[C@@H](C)c2ccccc2)cc1OCCCC(C)C`, “inactive”; under `COc1cccc(NC(=O)N[C@@H](C)c2ccccc2)c1`, “inactive”.
`C[C@H](NC(=O)Nc1ccc(Cl)cc1)c1ccccc1`: the inhibition result was “inactive”.
Still for that read-out and setting: under `C=CCOc1ccc(NC(=O)N[C@@H](C)c2ccccc2)cc1OC` stands “inactive”; under `COc1cc(NC(=O)N[C@@H](C)c2ccccc2)ccc1OCc1ccccc1`, “inactive”; under `COc1ccc(NC(=O)N[C@H](C)c2ccccc2)cc1OC`, 16.9%.
Same read-out and setting: to `CCOC(=O)COc1ccc(NC(=O)N[C@@H](C)c2ccccc2)cc1OC` belongs “inactive”; to `COc1cc(NC(=O)N[C@@H](C)c2ccccc2)ccc1OCCNC(=O)OC(C)(C)C`, “inactive”; to `CCOc1ccc(NC(=O)N[C@@H](C)c2ccccc2)cc1OC`, “inactive”.
Same read-out and setting: to `C[C@H](NC(=O)Nc1ccccc1)c1ccccc1` belongs “inactive”; to `COc1ccc(NC(=O)N[C@@H](C)c2ccccc2)cc1O`, 35.3%.
For `COc1ccc(NC(=O)N[C@@H](C)c2ccccc2)cc1OCCN1CCCC1`, the inhibition result was “inactive”.
Turning to `COc1ccc(NC(=O)N(C)Cc2ccccc2)cc1OC`, the inhibition was 43.8%.
On the same count and under the same terms, to `COc1ccc(NC(=O)NCc2cccc3ccccc23)cc1OC` belongs “inactive”.
The same measure, in the same setting: to `COc1cc(NC(=O)N[C@@H](C)c2ccccc2)ccc1O` belongs 14.6%; to `COc1ccc(NC(=O)NCc2cccc(-c3ccccc3)c2)cc1OC`, “inactive”; to `COc1ccc(NC(=O)N[C@@H](C)c2ccccc2)cc1OCc1ccccc1`, 32.7%.
For `C[C@H](NC(=O)Nc1cccnc1)c1ccccc1`, the inhibition result was “inactive”.

System in the next assay: not listed separately
In words: Inhibition of lectin pathway in human serum assessed as inhibition of C3 activation incubated for 1 hr by ELISA. Type of assay: cell-free. Summed up:
(§1)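 Normal human serum was added to coated plates and incubated with a range of inhibitor concentrations. The coating set the pathway: IgM for the classical pathway, mannan for the lectin pathway, and zymosan for the alternative pathway. C3, C4 and C9 deposition were then measured on the plates.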
Background: ELISA stands for enzyme-linked immunosorbent assay.
Take `COc1ccc(NC(=O)N[C@@H](C)c2ccccc2)cc1OCCCC(C)C`: the inhibition result was “inactive”.

System in a further assay: not listed separately
In words: Inhibition of classical complement system in human serum assessed as inhibition of C9 deposition incubated for 1 hr by ELISA. The class given is cell-free. In outline:
as §1
Broadly, the IC50 is the concentration needed to halve the response being measured. `COc1ccc(NC(=O)N[C@@H](C)c2ccccc2)cc1OCCCC(C)C`: the IC50 is 3.68 µg/mL (≈ 9.93 µM).

For a further assay, the species on record is Homo sapiens. In words: Inhibition of complement system in human fetal serum assessed as inhibition of hemolysis at 10 ug/mL incubated for 1 hr by spectrophotometric analysis.
Regarding `COc1ccc(NC(=O)N[C@@H](C)c2ccc(C(F)(F)F)cc2)cc1OCCCC(C)C`, the inhibition result is “inactive”.

System in the next assay: not listed separately
In words: Inhibition of alternative complement system in human serum assessed as inhibition of C9 deposition incubated for 1 hr by ELISA. Type of assay: cell-free. Summed up:
as §1
In the case of `COc1ccc(NC(=O)N[C@@H](C)c2ccccc2)cc1OCCCC(C)C`, the IC50 was 3.59 µg/mL (≈ 9.69 µM).

System in a further assay: not listed separately
In words: Inhibition of lectin pathway in human serum assessed as inhibition of C9 deposition at 10 ug/mL incubated for 1 hr by ELISA. Type of assay: cell-free.
As to `COc1ccc(NC(=O)N[C@@H](C)c2ccccc2)cc1OCCCC(C)C`, the inhibition was 90%.

Another assay is filed under the species Homo sapiens. In words: Inhibition of classical complement system in human serum assessed as inhibition of C9 deposition at 10 ug/mL incubated for 1 hr by ELISA. The class given is cell-free.
For `COc1ccc(NC(=O)N[C@@H](C)c2ccccc2)cc1OCCCC(C)C`, the inhibition was 90%.

The species named for another assay is Homo sapiens. In words: Inhibition of classical complement system in human serum assessed as inhibition of C4 activation incubated for 1 hr by ELISA. Type of assay: cell-free. In outline:
as §1
Consider `COc1ccc(NC(=O)N[C@@H](C)c2ccccc2)cc1OCCCC(C)C`, for which the inhibition entry was “inactive”.

A further assay is filed under the species Homo sapiens. In words: Inhibition of classical complement system in human serum assessed as inhibition of C3 activation incubated for 1 hr by ELISA. The class given is cell-free. Summed up:
as §1
Turning to `COc1ccc(NC(=O)N[C@@H](C)c2ccccc2)cc1OCCCC(C)C`, the inhibition result was “inactive”.

System in a further assay: not listed separately
In words: Inhibition of lectin pathway in human serum assessed as inhibition of C9 deposition incubated for 1 hr by ELISA. Type of assay: cell-free. In outline:
as §1
Turning to `COc1ccc(NC(=O)N[C@@H](C)c2ccccc2)cc1OCCCC(C)C`, the IC50 was determined as 4.46 µg/mL (≈ 12 µM).

The species entered for a further assay is Homo sapiens. In words: Inhibition of alternative complement system in human serum assessed as inhibition of C3 activation incubated for 1 hr by ELISA. Type of assay: cell-free. Summed up: as §1
Turning to `COc1ccc(NC(=O)N[C@@H](C)c2ccccc2)cc1OCCCC(C)C`, the inhibition entry is “inactive”.

A further assay is filed under the species Homo sapiens. In words: Inhibition of alternative complement system in human serum assessed as inhibition of C4 activation incubated for 1 hr by ELISA. Type of assay: cell-free. In outline:
as §1
Consider `COc1ccc(NC(=O)N[C@@H](C)c2ccccc2)cc1OCCCC(C)C`, for which the inhibition result was “inactive”.

System in another assay: not listed separately
In words: Inhibition of lectin pathway in human serum assessed as inhibition of C4 activation incubated for 1 hr by ELISA. Type of assay: cell-free. In outline: as §1
As for `COc1ccc(NC(=O)N[C@@H](C)c2ccccc2)cc1OCCCC(C)C`, the inhibition result was “inactive”.

The species entered for a further assay is Homo sapiens. In words: (§2) Inhibition of complement system in human fetal serum assessed as inhibition of hemolysis incubated for 1 hr by spectrophotometric analysis.
Turning to `CCCCCOc1ccccc1NC(=O)N[C@@H](C)c1ccccc1`, the inhibition entry was “inactive”.
With `CCCCOc1cc(NC(=O)NCC(C)c2ccccc2)ccc1OC` (configuration not stated), the inhibition entry was “inactive”.
Turning to `CCCCOc1cc(NC(=O)NCCC(C)c2ccccc2)ccc1OC` (configuration not stated), the inhibition entry is “inactive”.
Take `CCCCCOc1cc(OC)ccc1NC(=O)N[C@@H](C)c1ccccc1`: the inhibition entry was “inactive”.
The same measure, in the same setting: to `CCCCOc1cc(NC(=O)N2CCCCC2c2ccccc2)ccc1OC` (configuration not stated) belongs “inactive”.
Take `CCCCOc1cc(NC(=O)NC2CCc3ccccc32)ccc1OC` (configuration not stated): the inhibition result was “inactive”.
Still for that read-out and setting: under `CCCCCOc1cc(OC)c(NC(=O)N[C@@H](C)c2ccccc2)c(OC)c1` stands “inactive”.
On the same count and under the same terms, to `CCCCCOc1ccc(OC)cc1NC(=O)N[C@@H](C)c1ccccc1` belongs “inactive”.

System in the next assay: not listed separately
The assay is described as §2.
As a reminder, the pIC50 is the negative decadic logarithm of the IC50, by convention in mol/L. `COc1ccc(NC(=O)N(C)[C@@H](C)c2ccccc2)cc1OCCCC(C)C`: the pIC50 is 7.72.
Consider `CCCCCCCCOc1cc(NC(=O)N[C@@H](C)c2ccccc2)ccc1OC`, for which the pIC50 was 5.89.
Still for that read-out and setting: to `COc1ccc(NC(=O)N[C@@H](C)c2ccc(Br)cc2)cc1OCCCC(C)C` belongs 5.47; to `CCCCCOc1cc(NC(=O)N[C@@H](C)c2ccccc2)ccc1OC`, 7.72; to `CCC#CCOc1cc(NC(=O)N[C@@H](C)c2ccccc2)ccc1OC`, 6.61.
As for `CCCOc1cc(NC(=O)N[C@@H](C)c2ccccc2)ccc1OC`, the pIC50 was 6.45.
The same measure, in the same setting: to `COc1ccc(NC(=O)N[C@@H](C)c2ccccc2)cc1OC` belongs 4.30.
The same measure, in the same setting: under `COc1ccc(NC(=O)N(CC(O)CO)[C@@H](C)c2ccccc2)cc1OCCCC(C)C` (some centres not stated) stands 6.43.
Same read-out and setting: to `CCOc1cc(NC(=O)N[C@@H](C)c2ccccc2)ccc1OC` belongs 5.54; to `COc1ccc(NC(=O)N[C@@H](C)c2ccccc2)cc1OCCC(C)C`, 6.20; to `COc1ccc(NC(=O)N(CCO)[C@@H](C)c2ccccc2)cc1OCCCC(C)C`, 6.49.
For `COc1ccc(N(CCCO)C(=O)N[C@@H](C)c2ccccc2)cc1OCCCC(C)C`, the pIC50 is 5.80.
Same read-out and setting: to `CCOC(=O)COc1cc(NC(=O)N[C@@H](C)c2ccccc2)ccc1OC` belongs 5.21; to `COc1ccc(NC(=O)N[C@@H](C)c2ccccc2)cc1OCCN1CCCCC1`, 4.45; to `COc1ccc(N(C)C(=O)N[C@@H](C)c2ccccc2)cc1OCCCC(C)C`, 6.27.
On the same count and under the same terms, to `C=C(C)COc1cc(NC(=O)N[C@@H](C)c2ccccc2)ccc1OC` belongs 5.10; to `C#CCOc1cc(NC(=O)N[C@@H](C)c2ccccc2)ccc1OC`, 5.08; to `CCCCOc1cc(NC(=O)N2CCCC2c2ccccc2)ccc1OC` (configuration not stated), 6.98.
On the same count and under the same terms, to `COc1ccc(NC(=O)N[C@@H](C)c2ccccc2)cc1OC(C)C` belongs 4.97.
For the compound `COc1ccc(NC(=O)N[C@@H](C)c2cccc(Br)c2)cc1OCCCC(C)C`, the pIC50 was 5.88.
The same measure, in the same setting: to `CCCCOc1cc(NC(=O)N[C@@H](C)c2ccccc2)ccc1OC` belongs 7.48; to `COc1ccc(NC(=O)N(CCCO)[C@@H](C)c2ccccc2)cc1OCCCC(C)C`, 6.65.
Still for that read-out and setting: to `CCCCCOc1cc(NC(=O)N[C@@H](C)c2ccccc2)cc(OC)c1` belongs 6.57; to `CCCCCCCOc1cc(NC(=O)N[C@@H](C)c2ccccc2)ccc1OC`, 6.11.
In the case of `COc1ccc(NC(=O)N(CCCN)[C@@H](C)c2ccccc2)cc1OCCCC(C)C`, the pIC50 is 5.15.
Still for that read-out and setting: under `COc1ccc(NC(=O)N[C@@H](C)c2ccccc2)cc1OCC1CCCN(C)C1` (some centres not stated) stands 5.49.
Still for that read-out and setting: under `COc1ccc(NC(=O)N[C@@H](C)c2ccccc2)cc1OCC(C)C` stands 6.06; under `C=CCOc1cc(NC(=O)N[C@@H](C)c2ccccc2)ccc1OC`, 5.76.
For `COc1ccc(NC(=O)N[C@@H](C)c2ccc(O)cc2)cc1OCCCC(C)C`, the pIC50 was 6.86.
As for `COCCOc1cc(NC(=O)N[C@@H](C)c2ccccc2)ccc1OC`, the pIC50 was 5.70.
With `COc1ccc(NC(=O)N[C@@H](C)c2ccccc2)cc1OCCCC(C)C`, the pIC50 is 7.89.
On the same count and under the same terms, under `COc1ccc(NC(=O)N[C@@H](C)c2ccc(F)cc2)cc1OCCCC(C)C` stands 6.40; under `COc1ccc(NC(=O)N[C@@H](C)c2ccccc2[N+](=O)[O-])cc1OCCCC(C)C`, 6.43; under `COc1ccc(NC(=O)N[C@@H](C)c2ccc(C(=O)O)cc2)cc1OCCCC(C)C`, 6.12.
The same measure, in the same setting: under `N=C(N)c1cc2ccc(OC(=O)c3cccs3)cc2s1` stands 8.00; under `COc1ccc(NC(=O)N[C@@H](C)c2ccccc2)cc1OCC1CCCCC1`, 6.33.
Still for that read-out and setting: to `COc1ccc(NC(=O)N[C@@H](C)c2ccc(C)cc2)cc1OCCCC(C)C` belongs 6.49.
On to `CCCCCCOc1cc(NC(=O)N[C@@H](C)c2ccccc2)ccc1OC`, for which the pIC50 was 7.77.
The same measure, in the same setting: under `COC(=O)c1ccc([C@H](C)NC(=O)Nc2ccc(OC)c(OCCCC(C)C)c2)cc1` stands 6.27; under `COc1ccc(NC(=O)N[C@@H](C)c2ccc([N+](=O)[O-])cc2)cc1OCCCC(C)C`, 5.77; under `CCCCCOc1cccc(NC(=O)N[C@@H](C)c2ccccc2)c1`, 5.49.
Same read-out and setting: to `CC#CCOc1cc(NC(=O)N[C@@H](C)c2ccccc2)ccc1OC` belongs 5.80; to `COc1ccc(NC(=O)N[C@@H](C)c2ccc(C#N)cc2)cc1OCCCC(C)C`, 5.90; to `COc1ccc(NC(=O)N[C@@H](C)c2cccc(O)c2)cc1OCCCC(C)C`, 7.11.
On the same count and under the same terms, under `CCCCOc1cc(NC(=O)NC(CC)c2ccccc2)ccc1OC` (configuration not stated) stands 6.38.

Another assay is filed under the species Homo sapiens. In words: Inhibition of alternative complement system in human serum assessed as inhibition of C9 deposition at 10 ug/mL incubated for 1 hr by ELISA. The class given is cell-free.
As to `COc1ccc(NC(=O)N[C@@H](C)c2ccccc2)cc1OCCCC(C)C`, the inhibition amounted to 90%.

The values above are taken from ChEMBL document CHEMBL2203029, “Discovery and Structural Modification of 1-Phenyl-3-(1-phenylethyl)urea Derivatives as Inhibitors of Complement” (ACS Med Chem Lett, 2012).
